In ChEMBL document CHEMBL1208778, “Synthesis and anti-cancer activity of chalcone linked imidazolones” (2010):

Tests used:
Type in all cases: functional
[1] = test system: SK-MEL-28; assay: Growth inhibition of human SK-MEL-28 cells
Procedure, shortened: (§1)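 Five-dose testing was run within the NCI (Bethesda) in vitro Anticancer Screen Program on a panel of 53 human tumour cell lines from nine cancer types. Growth inhibition is reported as GI50.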

[2] = test system: NCI-H23; assay: Growth inhibition of human NCI-H23 cells; procedure, shortened: as §1
[3] = test system: SK-OV-3; assay: Growth inhibition of human SKOV3 cells
Procedure, shortened: (§2)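 Compounds that passed a preliminary screen were tested at five doses in the NCI (Bethesda) in vitro Anticancer Screen Program against a 53-line human tumour panel spanning leukemia, lung, colon, CNS, melanoma, ovarian, renal, prostate and breast. Growth inhibition is reported as GI50.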

[4] = test system: SNB-75; assay: Growth inhibition of human SNB75 cells; procedure, shortened: as §2
[5] = test system: 786-0; assay: Growth inhibition of human 786-0 cells; procedure, shortened: as §1
[6] = test system: MCF7; assay: Cell cycle arrest in human MCF7 cells assessed as accumulation at G2/M phase at 10 uM after 24 hrs by FACS analysis
Procedure, shortened: (§3)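 MCF-7 breast carcinoma cells were exposed to 10 µM test compound for 24 h, with DMSO as the vehicle control. Cell-cycle distribution was read by FACS as the percentage of cells in G0, G1, S and G2/M.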

[7] = test system: MCF7; assay: Cell cycle arrest in human MCF7 cells assessed as accumulation at G0 phase at 10 uM after 24 hrs by FACS analysis; procedure, shortened: as §3
[8] = test system: HT-29; assay: Growth inhibition of human HT-29 cells; procedure, shortened: as §1
[9] = test system: OVCAR-4; assay: Growth inhibition of human OVCAR4 cells; procedure, shortened: as §1
[10] = test system: LOX IMVI; assay: Growth inhibition of human LOXIMVI cells; procedure, shortened: as §1
[11] = test system: SN12C; assay: Growth inhibition of human SN12C cells; procedure, shortened: as §2
[12] = test system: TK-10; assay: Growth inhibition of human TK10 cells; procedure, shortened: as §2
[13] = Growth inhibition of human Hs 578T cells; procedure, shortened: as §1
[14] = Growth inhibition of human […] cells; procedure, shortened: as §1
[15] = test system: SF-268; assay: Growth inhibition of human SF268 cells; procedure, shortened: as §1
[16] = test system: NCI-H322M; assay: Growth inhibition of human NCI-H322M cells; procedure, shortened: as §1
[17] = test system: OVCAR-3; assay: Growth inhibition of human OVCAR-3 cells; procedure, shortened: as §1
[18] = test system: UACC-62; assay: Growth inhibition of human UACC62 cells; procedure, shortened: as §2
[19] = test system: MDA-MB-231; assay: Growth inhibition of human MDA-MB-231 cells; procedure, shortened: as §1
[20] = test system: Malme-3M; assay: Growth inhibition of human MALME-3M cells; procedure, shortened: as §1
[21] = test system: SW-620; assay: Growth inhibition of human SW620 cells; procedure, shortened: as §2
[22] = test system: MDA-MB-435; assay: Growth inhibition of human MDA-MB-435 cells; procedure, shortened: as §1
[23] = test system: COLO 205; assay: Growth inhibition of human COLO205 cells; procedure, shortened: as §1
[24] = test system: MCF7; assay: Cell cycle arrest in human MCF7 cells assessed as accumulation at G0 phase at 30 uM after 24 hrs by FACS analysis
Procedure, shortened: (§4)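 MCF-7 cells were treated at 30 µM for 24 h alongside a DMSO control. Fractions in G0, G1, S and G2/M phases were measured by FACS, and values are means of three experiments.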

[25] = test system: HCT-116; assay: Growth inhibition of human HCT116 cells; procedure, shortened: as §1
[26] = test system: UO-31; assay: Growth inhibition of human UO31 cells; procedure, shortened: as §2
[27] = test system: MCF7; assay: Cell cycle arrest in human MCF7 cells assessed as accumulation at G1 phase at 30 uM after 24 hrs by FACS analysis; procedure, shortened: as §4
[28] = test system: KM12; assay: Growth inhibition of human KM12 cells; procedure, shortened: as §1
[29] = test system: MCF7; assay: Cell cycle arrest in human MCF7 cells assessed as accumulation at G2/M phase at 30 uM after 24 hrs by FACS analysis; procedure, shortened: as §4
[30] = test system: SF-539; assay: Growth inhibition of human SF539 cells; procedure, shortened: as §1
[31] = test system: CAKI-1; assay: Growth inhibition of human Caki1 cells; procedure, shortened: as §1
[32] = test system: HCT-15; assay: Growth inhibition of human HCT15 cells; procedure, shortened: as §1
[33] = test system: UACC-257; assay: Growth inhibition of human UACC257 cells; procedure, shortened: as §2
[34] = test system: NCI-H226; assay: Growth inhibition of human NCI-H226 cells; procedure, shortened: as §1
[35] = test system: MCF7; assay: Cell cycle arrest in human MCF7 cells assessed as accumulation at S phase at 30 uM after 24 hrs by FACS analysis; procedure, shortened: as §4
[36] = test system: T47D; assay: Growth inhibition of human T47D cells; procedure, shortened: as §2
[37] = test system: HCC 2998; assay: Growth inhibition of human HCC2998 cells; procedure, shortened: as §1
[38] = test system: OVCAR-5; assay: Growth inhibition of human OVCAR5 cells; procedure, shortened: as §1
[39] = test system: ACHN; assay: Growth inhibition of human ACHN cells; procedure, shortened: as §1
[40] = test system: U-251; assay: Growth inhibition of human U251 cells; procedure, shortened: as §2
[41] = test system: HOP-62; assay: Growth inhibition of human HOP62 cells; procedure, shortened: as §1
[42] = test system: M14; assay: Growth inhibition of human M14 cells; procedure, shortened: as §1
[43] = test system: SK-MEL-5; assay: Growth inhibition of human SK-MEL-5 cells; procedure, shortened: as §1
[44] = test system: K562; assay: Growth inhibition of human K562 cells; procedure, shortened: as §1
[45] = test system: NCI-H522; assay: Growth inhibition of human NCI-H522 cells; procedure, shortened: as §1
[46] = test system: BT-549; assay: Growth inhibition of human BT549 cells; procedure, shortened: as §1
[47] = test system: EKVX; assay: Growth inhibition of human EKVX cells; procedure, shortened: as §1
[48] = test system: NCI-H460; assay: Growth inhibition of human NCI-H460 cells; procedure, shortened: as §1
[49] = test system: RXF 393; assay: Growth inhibition of human RXF393 cells; procedure, shortened: as §1
[50] = test system: HOP-92; assay: Growth inhibition of human HOP92 cells; procedure, shortened: as §1
[51] = test system: A498; assay: Growth inhibition of human A498 cells; procedure, shortened: as §1
[52] = test system: A549; assay: Growth inhibition of human A549 cells; procedure, shortened: as §1
[53] = test system: MCF7; assay: Cell cycle arrest in human MCF7 cells assessed as accumulation at S phase at 10 uM after 24 hrs by FACS analysis; procedure, shortened: as §3
[54] = test system: SF-295; assay: Growth inhibition of human SF295 cells; procedure, shortened: as §1
[55] = test system: MCF7; assay: Cell cycle arrest in human MCF7 cells assessed as accumulation at G1 phase at 10 uM after 24 hrs by FACS analysis; procedure, shortened: as §3
[56] = test system: SNB-19; assay: Growth inhibition of human SNB19 cells; procedure, shortened: as §2
[57] = test system: NCI/ADR-RES; assay: Growth inhibition of human NCI/ADR-RES cells; procedure, shortened: as §1
[58] = test system: MCF7; assay: Growth inhibition of human MCF7 cells; procedure, shortened: as §1
[59] = test system: SK-MEL-2; assay: Growth inhibition of human SK-MEL-2 cells; procedure, shortened: as §1
[60] = test system: OVCAR-8; assay: Growth inhibition of human OVCAR8 cells; procedure, shortened: as §1
[61] = test system: PC-3; assay: Growth inhibition of human PC3 cells; procedure, shortened: as §1

O=C(/C=C/c1cccc(O)c1)c1cccc(-n2cc(-c3ccc(Cl)cc3)[nH]c2=O)c1
GI50 [1]: 3640 nM | GI50 [2]: 2780 nM | GI50 [3]: 4210 nM | GI50 [4]: 1460 nM | GI50 [5]: 1570 nM | Activity [6]: 23.63% | Activity [7]: 3.1% | GI50 [8]: 1900 nM | GI50 [9]: 2210 nM | GI50 [10]: 1570 nM | GI50 [11]: 1950 nM | GI50 [12]: 2830 nM | GI50 [13]: 4000 nM | GI50 [14]: 1550 nM | GI50 [15]: 1780 nM | GI50 [16]: 2520 nM | GI50 [17]: 1560 nM | GI50 [18]: 1850 nM | GI50 [19]: 3350 nM | GI50 [20]: 1830 nM | GI50 [21]: 1620 nM | GI50 [22]: 2060 nM | GI50 [23]: 2290 nM | Activity [24]: 17.17% | GI50 [25]: 1230 nM | GI50 [26]: 550 nM | Activity [27]: 58.33% | GI50 [28]: 1340 nM | Activity [29]: 10.8% | GI50 [30]: 1680 nM | GI50 [31]: 1720 nM | GI50 [32]: 2330 nM | GI50 [33]: 4070 nM | GI50 [34]: 2310 nM | Activity [35]: 13.7% | GI50 [36]: 1920 nM | GI50 [37]: 13700 nM | GI50 [38]: 2190 nM | GI50 [39]: 1840 nM | GI50 [40]: 580 nM | GI50 [41]: 2360 nM | GI50 [42]: 2010 nM | GI50 [43]: 1530 nM | GI50 [44]: 400 nM | GI50 [45]: 1650 nM | GI50 [46]: 1450 nM | GI50 [47]: 2400 nM | GI50 [48]: 2410 nM | GI50 [49]: 1510 nM | GI50 [50]: 1600 nM | GI50 [51]: 3710 nM | GI50 [52]: 3550 nM | Activity [53]: 13.92% | GI50 [54]: 1790 nM | Activity [55]: 59.35% | GI50 [56]: 1920 nM | GI50 [57]: 2200 nM | GI50 [58]: 1270 nM | GI50 [59]: 2070 nM | GI50 [60]: 990 nM

O=C(/C=C/c1cccc(O)c1)c1cccc(-n2cc(-c3ccccc3)[nH]c2=O)c1
GI50 [1]: 5630 nM | GI50 [2]: 3350 nM | GI50 [3]: 11100 nM | GI50 [4]: 12100 nM | GI50 [5]: 2980 nM | Activity [6]: 22.16% | Activity [7]: 2.1% | GI50 [8]: 3330 nM | GI50 [9]: 5300 nM | GI50 [10]: 1850 nM | GI50 [11]: 3140 nM | GI50 [13]: 6140 nM | GI50 [14]: 2150 nM | GI50 [15]: 4530 nM | GI50 [16]: 10600 nM | GI50 [17]: 3080 nM | GI50 [18]: 3650 nM | GI50 [19]: 3860 nM | GI50 [20]: 6210 nM | GI50 [21]: 2410 nM | GI50 [22]: 3120 nM | GI50 [23]: 2010 nM | Activity [24]: 11.07% | GI50 [25]: 3020 nM | GI50 [26]: 2160 nM | Activity [27]: 53.92% | GI50 [28]: 1830 nM | Activity [29]: 17.8% | GI50 [30]: 1980 nM | GI50 [31]: 13300 nM | GI50 [32]: 3100 nM | GI50 [33]: 7680 nM | GI50 [34]: 24800 nM | Activity [35]: 17.21% | GI50 [36]: 4240 nM | GI50 [37]: 4090 nM | GI50 [38]: 5440 nM | GI50 [39]: 2760 nM | GI50 [40]: 1610 nM | GI50 [41]: 6930 nM | GI50 [42]: 4530 nM | GI50 [43]: 3180 nM | GI50 [44]: 3350 nM | GI50 [46]: 9320 nM | GI50 [47]: 15600 nM | GI50 [61]: 2820 nM | GI50 [48]: 2490 nM | GI50 [49]: 1890 nM | GI50 [50]: 5040 nM | GI50 [51]: 14300 nM | GI50 [52]: 3890 nM | Activity [53]: 18.48% | GI50 [54]: 18200 nM | Activity [55]: 57.26% | GI50 [56]: 10900 nM | GI50 [57]: 3730 nM | GI50 [58]: 2470 nM | GI50 [59]: 8260 nM | GI50 [60]: 2800 nM
